Assay results pooled from the literature.
Target: Tyrosine-protein kinase Fes/Fps (FES, Homo sapiens, UniProt P07332)

Structure (SMILES)	observed	technique	tested at	remaining binding
F[C@@H]1CCN(c2nccc(-c3cnn4ncccc34)n2)C1	binding		1 µM	77%
O=C(NCC1CCOCC1)c1n[nH]cc1NC(=O)c1c(F)cccc1F	binding	competition with immobilised ligand	1 µM	100%
Cc1c[nH]c2nccc(Oc3c(F)cc(Nc4cc(Cl)nc(N)n4)cc3F)c12	cell-free assay	competition with immobilised ligand	0.1 µM	100%
CNC(=O)[C@@H]1CC[C@@H](n2c(-c3ccc4cnccc4c3)nc3ccc(C(=O)NCc4cccc(C(N)=O)c4)cc32)C1	binding	competition with immobilised ligand	1 µM	86%
C[C@@H](c1ccc(-n2cnc3c(N)ncnc32)cc1)N1CCc2nn(C)c(Cc3ccccc3)c2C1=O	binding	competition with immobilised ligand	0.1 µM	89%
COc1cnc(Nc2cccc(S(N)(=O)=O)c2)nc1N1CCN(c2ccccc2)C(=O)C1	binding	competition with immobilised ligand	1 µM	100%
O=C(c1ccc(Nc2ncc(Cl)c(-c3cc4ccccc4s3)n2)cc1)N1CCC(N2CCCC2)CC1	binding	competition with immobilised ligand	1 µM	74%
FC(F)(F)Oc1cccc(-c2cnc3ccc(-c4ccncc4)nn23)c1	cell-free assay	competition with immobilised ligand	5 µM	84%
C=CC(=O)N1CCC(C(=O)NCC(=O)N2CCN(c3nc(-c4cnc(N)nc4C(F)F)nc(N4CCOCC4)n3)CC2)CC1	binding	competition with immobilised ligand	1 µM	100%
Cc1c(NC(=O)c2cc(C(N)=O)nc3cc(F)ccc23)c(C(F)(F)F)nn1Cc1ccc(C(C)(C)C)cc1	cell-free assay	competition with immobilised ligand	1 µM	100%
N[C@@H]1CCN(c2nccc(-c3cnn4ncccc34)n2)C1	binding		1 µM	100%
O=C(NCCCN1CCOCC1)c1ccc(Nc2nccc(-c3cc4ccccc4s3)n2)cc1	binding	competition with immobilised ligand	1 µM	85%
COc1ccnn2ncc(-c3ccnc(N(C)C)n3)c12	binding		1 µM	75%
CN([C@@H]1CCc2c(CC(=O)O)c3ccccc3n2C1)S(=O)(=O)c1ccc(F)cc1	cell-free assay	competition with immobilised ligand	1 µM	79%
CN(C)c1nccc(-c2cnn3ncccc23)n1	binding		1 µM	100%
COCCOc1nc(-c2ccc(Cl)nc2)nc2c1CN(C(=O)c1ncn3ccccc13)CC2	cell-free assay	competition with immobilised ligand	0.1 µM	100%
CN(C)c1ncc(F)c(-c2cnn3ncccc23)n1	binding		1 µM	87%
CCS(=O)(=O)c1cc2cc(C[C@@](O)(CC(C)(C)c3ccc(F)cc3C(N)=O)C(F)(F)F)[nH]c2cn1	cell-free assay	competition with immobilised ligand	1 µM	100%
Nc1ncc2c(n1)-c1c([nH]c3ccc(C#CC4CC4)cc13)CCCC2	binding	competition with immobilised ligand	1 µM	100%
C[C@H]1CCN(c2nccc(-c3cnn4ncccc34)n2)C1	binding		1 µM	100%
CN(C)C(=O)Cn1cc(-c2nc([C@@](C)(c3ccc(-c4cnc(N)nc4)cc3)C3CC3)no2)cn1	cell-free assay	competition with immobilised ligand	1 µM	100%
O=C(NCCCN1CCOCC1)c1ccc(Nc2ncc(Cl)c(-c3ccc(Cl)s3)n2)cc1	binding	competition with immobilised ligand	1 µM	62%
